From ChEMBL document CHEMBL1150247, “Structural determinants for affinity enhancement of a dual antagonist peptide entry inhibitor of human immunodeficiency virus type-1” (J Med Chem, 2008) come the findings set out here.

The nature of data set [1]: Binding affinity to immobilized HIV1 YU2 gp120 by surface plasmon resonance method. Details: species or system Human immunodeficiency virus 1. An outline of the steps: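 YU2 gp120 (Drosophila S2-expressed, F105-affinity purified) amine-coupled to CM5 chip (~4000 RU); peptides in PBS injected at 15 μL/min, 5 min association, 5 min dissociation. Buffer and anti-IL5Rα 2B6R control-surface responses subtracted; kinetic constants fitted in BIAevaluation.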

A short description of data set [2]: Cytotoxicity against CCR5 expressing human P4 cells after 2 hrs by MTT assay. It counts as cell-based. As to conditions: p4, 2 h. The gist of the method:
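P4-CCR5 cells seeded 4×10^4/well ~18 h ahead, exposed 2 h to varying peptide concentrations, washed, then viability by MTT; triplicate in two independent assays.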
Background: Tetrazolium dyes change colour on reduction, which living cells bring about.

Data set [3] can be described thus: Inhibition of HIV1 YU2 gp120 binding to immobilized CD4 binding site specific b6 monoclonal antibody by surface plasmon resonance method. Details: species or system Human immunodeficiency virus 1. On the technique in general: SPR reads the build-up and loss of mass on a sensor chip optically.
The nature of data set [4]: Inhibition of HIV1 YU2 gp120 binding to immobilized CD4 by surface plasmon resonance method. Details: species or system Human immunodeficiency virus 1.
The nature of data set [5]: Inhibition of HIV1 YU2 gp120 binding to immobilized CD4 binding site specific immunoglobulin G b12 monoclonal antibody by surface plasmon resonance method. More on the design: species or system Human immunodeficiency virus 1.
Data set [6] concerns Human immunodeficiency virus 1. Description: Antiviral activity against HIV1 BaL in CCR5 expressing P4 cells after 2 hrs. It counts as functional, organism-based. To be noted: Human immunodeficiency virus 1, BaL, P4, 2 h. An outline of the steps: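 P4-CCR5 cells (DMEM, 10% FBS, puromycin) seeded 1.2×10^4/well ~18 h ahead; exposed 2 h to HIV-1 BaL plus peptide, washed, cultured 46 more h; infection read by β-galactosidase reporter assay. Infectivity relative to mock-treated infected cells; IC50 from sigmoidal dose-response fit; two independent experiments combined.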

Data set [7] is described as follows: Inhibition of HIV1 YU2 gp120 binding to immobilized CD4 induced 17b monoclonal antibody by surface plasmon resonance method. Details: species or system Human immunodeficiency virus 1.
Data set [8] is described as follows: Inhibition of HIV1 YU2 gp120 binding to immobilized CD4 binding site specific F105 monoclonal antibody by surface plasmon resonance method. More on the design: species or system Human immunodeficiency virus 1.

For the compound `CC[C@H](C)[C@H](NC(=O)[C@@H](N)CCCNC(=N)N)C(=O)N[C@@H](CC(N)=O)C(=O)N[C@@H](CC(N)=O)C(=O)N[C@H](C(=O)N1C[C@@H](n2cc(-c3ccccc3OC)nn2)C[C@H]1C(=O)N[C@@H](Cc1c[nH]c2ccccc12)C(=O)N[C@@H](CO)C(=O)N[C@@H](CCC(=O)O)C(=O)N[C@@H](C)C(=O)N[C@@H](CCSC)C(=O)N[C@@H](CCSC)C(=O)O)[C@@H](C)CC`, the Kd – broadly, the free concentration of one partner at which half of the binding sites on the other are occupied at equilibrium, for simple one-to-one binding – in data set [1] worked out at 14000 nM.

In the case of `CC[C@H](C)[C@H](NC(=O)[C@@H](N)CCCNC(=N)N)C(=O)N[C@@H](CC(N)=O)C(=O)N[C@@H](CC(N)=O)C(=O)N[C@H](C(=O)N1C[C@@H](n2cc(Cn3nnc4ccccc43)nn2)C[C@H]1C(=O)N[C@@H](Cc1c[nH]c2ccccc12)C(=O)N[C@@H](CO)C(=O)N[C@@H](CCC(=O)O)C(=O)N[C@@H](C)C(=O)N[C@@H](CCSC)C(=O)N[C@@H](CCSC)C(=O)O)[C@@H](C)CC`, binding in data set [1] was put at a Kd of 388 nM.

In data set [1], `CC[C@H](C)[C@H](NC(=O)[C@@H](N)CCCNC(=N)N)C(=O)N[C@@H](CC(N)=O)C(=O)N[C@@H](CC(N)=O)C(=O)N[C@H](C(=O)N1C[C@@H](n2cc(-c3cccc4ccccc34)nn2)C[C@H]1C(=O)N[C@@H](Cc1c[nH]c2ccccc12)C(=O)N[C@@H](CO)C(=O)N[C@@H](CCC(=O)O)C(=O)N[C@@H](C)C(=O)N[C@@H](CCSC)C(=O)N[C@@H](CCSC)C(=O)O)[C@@H](C)CC` returned a Kd of 54 nM.

For the compound `CCc1ccc(-c2cn([C@H]3C[C@@H](C(=O)N[C@@H](Cc4c[nH]c5ccccc45)C(=O)N[C@@H](CO)C(=O)N[C@@H](CCC(=O)O)C(=O)N[C@@H](C)C(=O)N[C@@H](CCSC)C(=O)N[C@@H](CCSC)C(=O)O)N(C(=O)[C@@H](NC(=O)[C@H](CC(N)=O)NC(=O)[C@H](CC(N)=O)NC(=O)[C@@H](NC(=O)[C@@H](N)CCCNC(=N)N)[C@@H](C)CC)[C@@H](C)CC)C3)nn2)cc1`, the Activity entry in data set [2] was “Non-toxic”. Moreover, the half-maximal inhibitory concentration (IC50) – broadly, the concentration needed to halve the response being measured – in data set [3] came to 235 nM; in data set [4] it was 146 nM; in data set [5], 191 nM; in data set [6] it was 418 nM; in data set [7] it was 177 nM; in data set [8], 137 nM. In addition, the dissociation constant (Kd) in data set [1] worked out at 9 nM.

In turn, `CC[C@H](C)[C@H](NC(=O)[C@@H](N)CCCNC(=N)N)C(=O)N[C@@H](CC(N)=O)C(=O)N[C@@H](CC(N)=O)C(=O)N[C@H](C(=O)N1C[C@@H](n2cc(-c3cc(C)c(C)cc3C)nn2)C[C@H]1C(=O)N[C@@H](Cc1c[nH]c2ccccc12)C(=O)N[C@@H](CO)C(=O)N[C@@H](CCC(=O)O)C(=O)N[C@@H](C)C(=O)N[C@@H](CCSC)C(=O)N[C@@H](CCSC)C(=O)O)[C@@H](C)CC` displayed an equilibrium dissociation constant (Kd) in data set [1] of 160 nM.

In turn, `CC[C@H](C)[C@H](NC(=O)[C@@H](N)CCCNC(=N)N)C(=O)N[C@@H](CC(N)=O)C(=O)N[C@@H](CC(N)=O)C(=O)N[C@H](C(=O)N1C[C@@H](n2cc(-c3cccc(C)c3)nn2)C[C@H]1C(=O)N[C@@H](Cc1c[nH]c2ccccc12)C(=O)N[C@@H](CO)C(=O)N[C@@H](CCC(=O)O)C(=O)N[C@@H](C)C(=O)N[C@@H](CCSC)C(=O)N[C@@H](CCSC)C(=O)O)[C@@H](C)CC` returned a dissociation constant (Kd) in data set [1] of 83 nM.

Take `CC[C@H](C)[C@H](NC(=O)[C@@H](N)CCCNC(=N)N)C(=O)N[C@@H](CC(N)=O)C(=O)N[C@@H](CC(N)=O)C(=O)N[C@H](C(=O)N1C[C@@H](n2cc(CSc3ccccc3)nn2)C[C@H]1C(=O)N[C@@H](Cc1c[nH]c2ccccc12)C(=O)N[C@@H](CO)C(=O)N[C@@H](CCC(=O)O)C(=O)N[C@@H](C)C(=O)N[C@@H](CCSC)C(=O)N[C@@H](CCSC)C(=O)O)[C@@H](C)CC`: binding in data set [1] was put at a Kd of 115 nM.

Compound `CC[C@H](C)[C@H](NC(=O)[C@@H](N)CCCNC(=N)N)C(=O)N[C@@H](CC(N)=O)C(=O)N[C@@H](CC(N)=O)C(=O)N[C@H](C(=O)N1C[C@@H](n2cc(-c3ccc(N)cc3)nn2)C[C@H]1C(=O)N[C@@H](Cc1c[nH]c2ccccc12)C(=O)N[C@@H](CO)C(=O)N[C@@H](CCC(=O)O)C(=O)N[C@@H](C)C(=O)N[C@@H](CCSC)C(=O)N[C@@H](CCSC)C(=O)O)[C@@H](C)CC` returned a Kd in data set [1] of 437 nM.

Compound `CC[C@H](C)[C@H](NC(=O)[C@@H](N)CCCNC(=N)N)C(=O)N[C@@H](CC(N)=O)C(=O)N[C@@H](CC(N)=O)C(=O)N[C@H](C(=O)N1C[C@@H](n2cc(C3=CCCCC3)nn2)C[C@H]1C(=O)N[C@@H](Cc1c[nH]c2ccccc12)C(=O)N[C@@H](CO)C(=O)N[C@@H](CCC(=O)O)C(=O)N[C@@H](C)C(=O)N[C@@H](CCSC)C(=O)N[C@@H](CCSC)C(=O)O)[C@@H](C)CC` had an equilibrium dissociation constant (Kd) in data set [1] of 98 nM.

`CC[C@H](C)[C@H](NC(=O)[C@@H](N)CCCNC(=N)N)C(=O)N[C@@H](CC(N)=O)C(=O)N[C@@H](CC(N)=O)C(=O)N[C@H](C(=O)N1C[C@@H](n2cc(-c3ccccc3C)nn2)C[C@H]1C(=O)N[C@@H](Cc1c[nH]c2ccccc12)C(=O)N[C@@H](CO)C(=O)N[C@@H](CCC(=O)O)C(=O)N[C@@H](C)C(=O)N[C@@H](CCSC)C(=O)N[C@@H](CCSC)C(=O)O)[C@@H](C)CC` had a Kd in data set [1] of 128 nM.

As for `CC[C@H](C)[C@H](NC(=O)[C@@H](N)CCCNC(=N)N)C(=O)N[C@@H](CC(N)=O)C(=O)N[C@@H](CC(N)=O)C(=O)N[C@H](C(=O)N1C[C@@H](n2cc(-c3ccccc3N)nn2)C[C@H]1C(=O)N[C@@H](Cc1c[nH]c2ccccc12)C(=O)N[C@@H](CO)C(=O)N[C@@H](CCC(=O)O)C(=O)N[C@@H](C)C(=O)N[C@@H](CCSC)C(=O)N[C@@H](CCSC)C(=O)O)[C@@H](C)CC`, the Kd in data set [1] was 25000 nM.

In data set [1], `CC[C@H](C)[C@H](NC(=O)[C@@H](N)CCCNC(=N)N)C(=O)N[C@@H](CC(N)=O)C(=O)N[C@@H](CC(N)=O)C(=O)N[C@H](C(=O)N1C[C@@H](n2cc(-c3ccc(OC)cc3)nn2)C[C@H]1C(=O)N[C@@H](Cc1c[nH]c2ccccc12)C(=O)N[C@@H](CO)C(=O)N[C@@H](CCC(=O)O)C(=O)N[C@@H](C)C(=O)N[C@@H](CCSC)C(=O)N[C@@H](CCSC)C(=O)O)[C@@H](C)CC` registered a Kd of 154 nM.

As for `CC[C@H](C)[C@H](NC(=O)[C@@H](N)CCCNC(=N)N)C(=O)N[C@@H](CC(N)=O)C(=O)N[C@@H](CC(N)=O)C(=O)N[C@H](C(=O)N1C[C@@H](n2cc(-c3cc(C)ccc3C)nn2)C[C@H]1C(=O)N[C@@H](Cc1c[nH]c2ccccc12)C(=O)N[C@@H](CO)C(=O)N[C@@H](CCC(=O)O)C(=O)N[C@@H](C)C(=O)N[C@@H](CCSC)C(=O)N[C@@H](CCSC)C(=O)O)[C@@H](C)CC`, in data set [1], the Kd is 741 nM.

Turning to `CC[C@H](C)[C@H](NC(=O)[C@@H](N)CCCNC(=N)N)C(=O)N[C@@H](CC(N)=O)C(=O)N[C@@H](CC(N)=O)C(=O)N[C@H](C(=O)N1C[C@@H](n2cc(-c3ccc(F)c(C)c3)nn2)C[C@H]1C(=O)N[C@@H](Cc1c[nH]c2ccccc12)C(=O)N[C@@H](CO)C(=O)N[C@@H](CCC(=O)O)C(=O)N[C@@H](C)C(=O)N[C@@H](CCSC)C(=O)N[C@@H](CCSC)C(=O)O)[C@@H](C)CC`, the dissociation constant (Kd) in data set [1] is 38 nM.

`CC[C@H](C)[C@H](NC(=O)[C@@H](N)CCCNC(=N)N)C(=O)N[C@@H](CC(N)=O)C(=O)N[C@@H](CC(N)=O)C(=O)N[C@H](C(=O)N1C[C@@H](n2cc(-c3ccccc3CO)nn2)C[C@H]1C(=O)N[C@@H](Cc1c[nH]c2ccccc12)C(=O)N[C@@H](CO)C(=O)N[C@@H](CCC(=O)O)C(=O)N[C@@H](C)C(=O)N[C@@H](CCSC)C(=O)N[C@@H](CCSC)C(=O)O)[C@@H](C)CC` showed a Kd in data set [1] of 1930 nM.

For `CC[C@H](C)[C@H](NC(=O)[C@@H](N)CCCNC(=N)N)C(=O)N[C@@H](CC(N)=O)C(=O)N[C@@H](CC(N)=O)C(=O)N[C@H](C(=O)N1C[C@H](n2cc(-c3ccccc3)nn2)C[C@H]1C(=O)N[C@@H](Cc1c[nH]c2ccccc12)C(=O)N[C@@H](CO)C(=O)N[C@@H](CCC(=O)O)C(=O)N[C@@H](C)C(=O)N[C@@H](CCSC)C(=O)N[C@@H](CCSC)C(=O)O)[C@@H](C)CC`, binding in data set [1] was put at a Kd of 2700 nM.

`CC[C@H](C)[C@H](NC(=O)[C@@H](N)CCCNC(=N)N)C(=O)N[C@@H](CC(N)=O)C(=O)N[C@@H](CC(N)=O)C(=O)N[C@H](C(=O)N1C[C@@H](n2cc(-c3ccc(F)cc3)nn2)C[C@H]1C(=O)N[C@@H](Cc1c[nH]c2ccccc12)C(=O)N[C@@H](CO)C(=O)N[C@@H](CCC(=O)O)C(=O)N[C@@H](C)C(=O)N[C@@H](CCSC)C(=O)N[C@@H](CCSC)C(=O)O)[C@@H](C)CC` yielded a dissociation constant Kd in data set [1] of 91 nM.

As to `CC[C@H](C)[C@H](NC(=O)[C@@H](N)CCCNC(=N)N)C(=O)N[C@@H](CC(N)=O)C(=O)N[C@@H](CC(N)=O)C(=O)N[C@H](C(=O)N1C[C@@H](n2cc(-c3ccc(CCc4ccccc4)cc3)nn2)C[C@H]1C(=O)N[C@@H](Cc1c[nH]c2ccccc12)C(=O)N[C@@H](CO)C(=O)N[C@@H](CCC(=O)O)C(=O)N[C@@H](C)C(=O)N[C@@H](CCSC)C(=O)N[C@@H](CCSC)C(=O)O)[C@@H](C)CC`, the Activity result in data set [2] is reported as “Non-toxic”. Moreover, the IC50 in data set [3] stood at 85 nM; in data set [4], 99 nM; in data set [5] it was 65 nM; in data set [6] it was 610000 nM; in data set [7], 129 nM; in data set [8] it was 23 nM.
